Usually IC50 stands for the point on the concentration scale where inhibition reaches its midpoint. A word on the inhibition: it is how much of the control response was suppressed. In general, Cmax refers to the maximum level reached in the sampled fluid or tissue. A word on the bioavailability: it is the share of a dose that reaches the circulation, judged against a reference dose that is usually intravenous. In general, half-life refers to the time needed for the level to fall by half in the phase considered.

The test system of data set [1] is Rattus norvegicus. In words: Reduction of uric acid level in rat serum at 3 mg/kg, po after 6 hrs by phosphotungstic acid method. Details: scale not given: the % may be the effect or the level left. The data set is classed as functional. In a few lines:
(§1)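 Rats were dosed orally. Blood was drawn from the orbital sinus 2 or 6 h later, clotted 1 h at room temperature and centrifuged. Serum uric acid was measured by the phosphotungstic acid method. Values are mean ± SD of at least three rats.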

The target in data set [2] is T1, Xanthine dehydrogenase/oxidase (Bos taurus, UniProt P80457). In words: Inhibition of bovine milk XOR-mediated uric acid formation after 15 mins by spectrophotometer.
Data set [3] deals with Rattus norvegicus. Put plainly: Reduction of uric acid level in rat serum at 0.3 mg/kg, po after 6 hrs by phosphotungstic acid method. Format: functional. Set-up: scale not given: the % may be the effect or the level left. An outline of the steps: as §1
Data set [4] deals with Rattus norvegicus. In words: Reduction of uric acid level in rat serum at 1 mg/kg, po after 6 hrs by phosphotungstic acid method. The data set is classed as functional. Set-up: scale not given: the % may be the effect or the level left. In a few lines:
as §1

For data set [5], the target named is CYP3A4 (Homo sapiens, UniProt P08684). Put plainly: Inhibition of CYP3A4 in human liver microsomes assessed as inhibition of testosterone hydroxylation at 10 uM by HPLC analysis. Set-up: dose 10 uM. To be noted: probe testosterone (hydroxylation). Format: ADME, Microsome. (Liver microsomes are a subcellular fraction often used to study metabolism.)
Data set [6] in a line: Cmax in rat at 3 mg/kg, po by LC-MS method. The data set is classed as ADME, organism-based. Set-up: dose 3 mg/kg, route oral. To be noted: in vivo. In a few lines:
(§2)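 After oral dosing to rats, jugular vein blood was collected at predetermined times and centrifuged to plasma. Plasma was mixed with acetonitrile containing an internal standard and centrifuged, and the supernatant was analysed by LC–MS.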

The target of data set [7] is T1, Xanthine dehydrogenase/oxidase. Put plainly: Inhibition of bovine milk XOR-mediated uric acid formation at 10 uM after 15 mins by spectrophotometer. To be noted: cattle, 0.25 h.
Data set [8] can be described thus: Cmax in rat at 1 mg/kg, po by LC-MS method. Set-up: dose 1 mg/kg, route oral. The data set is classed as ADME, organism-based. To be noted: in vivo. In a few lines: as §2
Data set [9] has as its system Rattus norvegicus. In words: Reduction of uric acid level in rat serum at 0.3 mg/kg, po after 2 hrs by phosphotungstic acid method. Format: functional. Set-up: scale not given: the % may be the effect or the level left. An outline of the steps:
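Test compound dosed orally to rats; blood drawn from orbital sinus 2 or 6 h post-dose, clotted 1 h at room temperature, centrifuged. Serum uric acid measured by phosphotungstic acid method. Mean ± SD of at least three rats.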

Data set [10] can be described thus: Bioavailability in rat at 3 mg/kg. Format: ADME, organism-based. To be noted: in vivo.
Data set [11] is described as follows: Half life in rat at 3 mg/kg, po by LC-MS method. Format: ADME, organism-based. Set-up: dose 3 mg/kg, route oral. To be noted: in vivo.

Sequence of CYP3A4 (P08684 whole entry): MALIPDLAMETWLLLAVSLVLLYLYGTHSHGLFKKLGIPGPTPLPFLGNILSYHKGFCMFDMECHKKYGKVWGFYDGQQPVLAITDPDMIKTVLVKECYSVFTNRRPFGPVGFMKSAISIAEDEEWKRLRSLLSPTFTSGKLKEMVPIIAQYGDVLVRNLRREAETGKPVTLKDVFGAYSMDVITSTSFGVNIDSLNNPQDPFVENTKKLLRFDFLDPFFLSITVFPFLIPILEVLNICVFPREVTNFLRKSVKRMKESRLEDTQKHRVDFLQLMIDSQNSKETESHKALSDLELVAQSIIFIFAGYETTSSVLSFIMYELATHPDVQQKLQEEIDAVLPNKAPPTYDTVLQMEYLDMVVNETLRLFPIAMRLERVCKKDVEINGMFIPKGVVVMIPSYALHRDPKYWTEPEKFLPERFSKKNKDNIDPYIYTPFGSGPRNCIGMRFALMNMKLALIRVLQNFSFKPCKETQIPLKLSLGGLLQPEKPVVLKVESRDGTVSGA
T1 sequence (P80457 whole entry): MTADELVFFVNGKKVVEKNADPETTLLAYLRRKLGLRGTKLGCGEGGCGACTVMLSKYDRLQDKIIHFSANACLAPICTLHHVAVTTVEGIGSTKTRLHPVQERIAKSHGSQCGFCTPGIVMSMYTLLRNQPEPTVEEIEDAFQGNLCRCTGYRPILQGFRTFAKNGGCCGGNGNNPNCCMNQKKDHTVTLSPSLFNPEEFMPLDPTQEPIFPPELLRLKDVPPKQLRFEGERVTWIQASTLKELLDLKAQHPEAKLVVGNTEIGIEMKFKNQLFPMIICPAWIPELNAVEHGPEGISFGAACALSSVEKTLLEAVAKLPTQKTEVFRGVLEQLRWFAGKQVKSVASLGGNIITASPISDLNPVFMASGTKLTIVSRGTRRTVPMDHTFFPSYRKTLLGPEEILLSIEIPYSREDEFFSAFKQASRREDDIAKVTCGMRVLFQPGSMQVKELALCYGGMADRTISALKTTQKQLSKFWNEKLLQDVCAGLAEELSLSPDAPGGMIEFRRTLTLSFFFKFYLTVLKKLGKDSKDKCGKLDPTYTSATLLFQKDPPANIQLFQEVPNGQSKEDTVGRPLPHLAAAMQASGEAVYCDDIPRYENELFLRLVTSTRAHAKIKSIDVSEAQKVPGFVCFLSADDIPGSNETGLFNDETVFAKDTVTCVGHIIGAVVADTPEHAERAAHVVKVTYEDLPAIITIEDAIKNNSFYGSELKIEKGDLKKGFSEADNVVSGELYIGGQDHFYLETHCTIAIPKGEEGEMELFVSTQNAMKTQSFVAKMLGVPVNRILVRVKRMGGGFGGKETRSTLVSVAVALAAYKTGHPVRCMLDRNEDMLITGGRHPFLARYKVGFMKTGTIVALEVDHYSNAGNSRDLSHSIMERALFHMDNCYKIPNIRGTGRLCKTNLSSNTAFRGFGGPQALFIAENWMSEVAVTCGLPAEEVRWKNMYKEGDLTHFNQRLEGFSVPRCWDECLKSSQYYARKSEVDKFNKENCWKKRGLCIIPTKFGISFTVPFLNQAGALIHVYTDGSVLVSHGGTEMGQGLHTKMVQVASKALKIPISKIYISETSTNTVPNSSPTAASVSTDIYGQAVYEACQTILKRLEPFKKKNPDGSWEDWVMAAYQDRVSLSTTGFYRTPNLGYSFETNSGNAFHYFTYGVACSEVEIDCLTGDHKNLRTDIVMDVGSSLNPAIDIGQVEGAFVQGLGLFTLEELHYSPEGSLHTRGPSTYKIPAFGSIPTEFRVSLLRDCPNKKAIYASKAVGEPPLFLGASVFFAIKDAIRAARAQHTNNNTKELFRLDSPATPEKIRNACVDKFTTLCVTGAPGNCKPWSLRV

On to `CC(C)COc1ccc(-c2n[nH]c(-c3ccncc3)n2)cn1`, for which the Activity in data set [1] and in data set [3] was 13.4% throughout. Further, inhibition in data set [2] was half-maximal at 24 nM (IC50).
In the case of `c1cncc(-c2n[nH]c(-c3ccncc3)n2)c1`, the IC50 in data set [2] was 130 nM. The Activity in [4] (dose 1 mg/kg) is -7.7%. The inhibition at 10 µM in [5] amounted to 10.4%.
`CC(C)COc1ccc(-c2n[nH]c(-c3ccncc3)n2)cc1C#N` registered an IC50 in data set [2] of 4.9 nM. For the same compound, the Activity in data set [3] was found to be 36.3%.
`Clc1cc(-c2n[nH]c(-c3ccncc3)n2)ccn1` had a half-inhibitory concentration (IC50) in data set [2] of 7.9 nM. Also, in data set [6], the peak concentration (Cmax) came out at 4360 ng/mL. The Activity in data set [4] (dose 1 mg/kg) is on record as 26.5%. Also, in data set [5], the inhibition at 10 µM amounted to 54.1%.
On to `CSc1cc(-c2nc(-c3ccnc(C#N)c3)n[nH]2)ccn1`, for which the Activity in data set [3] is given as -3.7%.
As to `CC(C)COc1cc(-c2nc(-c3ccnc(C#N)c3)n[nH]2)ccn1`, in data set [3], the Activity worked out at 1.9%.
The same measure, in the same setting: as for `CC(C)CSc1cc(-c2nc(-c3ccnc(C#N)c3)n[nH]2)ccn1`, the figure is -1.4%; as for `N#Cc1cc(-c2n[nH]c(-c3ccnc(-c4ccccc4)c3)n2)ccn1`, 4.2%.
In [2], `N#Cc1cc(-c2n[nH]c(-c3ccnc(Cl)c3)n2)ccn1` showed an IC50 of 39 nM. Also, the Cmax in data set [6] turned out to be 5340 ng/mL. Besides, in data set [3], the Activity is given as 33.6%. In data set [5], the inhibition at 10 µM stood at 3.6%.
In data set [2], `N#Cc1cc(-c2n[nH]c(-c3ccnc(C#N)c3)n2)ccn1` gave an IC50 of 18 nM. The Activity in data set [3] stood at 32%.
On the same counts, the results for `Brc1cc(-c2n[nH]c(-c3ccncc3)n2)ccn1` are 9.9 nM and -6.2%.
On to `Fc1cc(-c2n[nH]c(-c3ccncc3)n2)ccn1`, for which, in [2], the IC50 amounted to 48 nM. Further, the Activity in data set [3] is recorded as -0.2%. Besides, the inhibition at 10 µM in data set [5] was determined as 40.2%.
Take `c1ccc(-c2cc(-c3n[nH]c(-c4ccncc4)n3)ccn2)cc1`: in [2], the midpoint of inhibition, the IC50, lay at 6.8 nM. Besides, the Activity in data set [3] was -0.4%.
On to `c1cc(-c2n[nH]c(-c3ccncc3)n2)ccn1`, for which the IC50 in data set [2] turned out to be 170 nM. Besides, the Activity in data set [4] (dose 1 mg/kg) was -6.8%. In addition, in data set [5], the inhibition at 10 µM was 18.5%.
On to `c1ccc(-c2n[nH]c(-c3ccncc3)n2)nc1`, for which the inhibition at 10 µM stood at 31% in data set [7] and 20.3% in [5].
Turning to `Cc1cc(-c2nc(-c3ccncc3)n[nH]2)ccn1`, in data set [2], the IC50 stood at 28 nM. The compound further showed a Cmax in data set [8] of 1240 ng/mL. In data set [3], the Activity was -0.4%. The inhibition at 10 µM in [5] came out at 24.7%.
With `Cc1cc(-c2n[nH]c(-c3ccnc(C)c3)n2)ccn1`, half-maximal inhibition in [2] (IC50) required 310 nM. Also, the Activity in data set [3] was 26.1%. Besides, the inhibition at 10 µM in data set [5] was 15.3%.
The compound `N#Cc1ccc(-c2n[nH]c(-c3ccncc3)n2)cn1` returned an IC50 in data set [2] of 38 nM. Further, the Activity in data set [4] (dose 0.3 mg/kg, in the assay text read “at 0.3 mg/kg” for “at 1 mg/kg”) was -4%.
`Cc1cc(-c2nc(-c3ccc(OCC(C)C)nc3)n[nH]2)ccn1` yielded a half-maximal inhibitory concentration (IC50) in data set [2] of 170 nM. Further, the Activity in data set [3] stood at 13%.
On to `CC(C)COc1ccc(-c2n[nH]c(-c3ccnc(C#N)c3)n2)cn1`, for which the Activity in data set [1] is -6.1%. Besides, the IC50 in data set [2] was determined as 590 nM.
`Cc1cc(-c2nc(-c3ccc(Cl)c([N+](=O)[O-])c3)n[nH]2)ccn1` displayed a 50% inhibitory concentration (IC50) in data set [2] of 30 nM. Also, the Activity in data set [3] was 19.8%.
On the same counts, the results for `COc1ccc(-c2n[nH]c(-c3ccncc3)n2)cc1[N+](=O)[O-]` are 3.3 nM and 19.6%.
On the same counts, the results for `O=[N+]([O-])c1cc(-c2n[nH]c(-c3ccncc3)n2)ccc1Cl` are 4.7 nM and 0.9%.
On the same counts, the results for `CSc1cc(-c2nc(-c3ccnc(C)c3)n[nH]2)ccn1` are 170 nM and 19.2%.
On to `Cc1cc(-c2n[nH]c(-c3ccnc(-c4ccccc4)c3)n2)ccn1`, for which 59 nM corresponded to half-maximal inhibition in data set [2] (IC50). In addition, the Activity in [3] was found to be 8%.
Take `Cc1cc(-c2n[nH]c(-c3ccnc(OCC(C)C)c3)n2)ccn1`: in data set [2], 63 nM corresponded to half-maximal inhibition (IC50). The same compound returned a Cmax in data set [6] of 1440 ng/mL. Besides, the Activity in data set [3] came to 2.3%.
For `Cc1cc(-c2n[nH]c(-c3ccnc(SCC(C)C)c3)n2)ccn1`, half-maximal inhibition in [2] (IC50) required 46 nM. The Activity in data set [3] came out at 4.5%.
In data set [2], `Cc1cc(-c2n[nH]c(-c3ccnc(C#N)c3)n2)ccn1` gave an IC50 of 59 nM. Further, the peak level in [6] (Cmax) was 3970 ng/mL. The Activity in [3] is reported as 41.1%. Moreover, the inhibition at 10 µM in data set [5] was found to be 4.7%.
Regarding `Cc1cc(-c2n[nH]c(-c3ccnc(Cl)c3)n2)ccn1`, the midpoint of inhibition in data set [2], the IC50, lay at 89 nM. The same compound gave a Cmax in [6] of 4070 ng/mL. In data set [3], the Activity was 32.9%.
Take `COc1ccc(-c2n[nH]c(-c3ccnc(C)c3)n2)cc1[N+](=O)[O-]`: in data set [2], the concentration for half-maximal inhibition (IC50) stood at 17 nM. Further, the Activity in data set [3] is 19.3%.
On the same counts, the results for `COCCOCCOc1ccc(-c2nc(-c3ccnc(C)c3)n[nH]2)cc1C#N` are 31 nM and 52%.
On the same counts, the results for `Cc1cc(-c2nc(-c3ccc(OCC(C)C)c([N+](=O)[O-])c3)n[nH]2)ccn1` are 10 nM and 39.1%.
On the same counts, the results for `CC(C)COc1ccc(-c2n[nH]c(-c3ccncc3)n2)cc1[N+](=O)[O-]` are 3.7 nM and 33.7%.
Regarding `Cc1cc(-c2nc(-c3ccc(OCC(C)C)c(C#N)c3)n[nH]2)ccn1`, in data set [2], the IC50 was 17 nM. Further, in data set [3], the Activity was 46%.
On to `Oc1ncnc2[nH]ncc12` [ALLOPURINOL], for which the Activity in [9] is 35.9%; in data set [3], -3.3%.
The compound `N#Cc1cc(-c2n[nH]c(-c3ccncc3)n2)ccn1` [TOPIROXOSTAT] returned a bioavailability in data set [10] of 69.6%. This compound also came in with an IC50 in data set [2] of 5.3 nM. This compound also had a half-life in [11] of 19.7 h. Besides, the Activity in data set [9] is listed as 59.9%; in data set [3], 51.1%. Moreover, in data set [5], the inhibition at 10 µM came out at 18.6%.
